Shown are actives, neighbours in structure and some others; about 2% of the full set was active somewhere.
GPR7 antagonist: GPR7 receptor antagonists, primary screen, cell-based, fluorescence, single concentration; Neuropeptides B/W receptor type 1 (Homo sapiens), P48145; GPR7-expressing cells, fluorescence antagonist assay; inhibition, % at 4.4 µM; 1.1% of 290,000 active; AID 1861, 2009; in the data active = inhibition above about 16%, passing the limit was not always enough;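 note: cells stimulated with the agonist NPW; 0% = agonist with vehicle and 100% = vehicle without agonist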
Target sequence (P48145 whole entry, looked up): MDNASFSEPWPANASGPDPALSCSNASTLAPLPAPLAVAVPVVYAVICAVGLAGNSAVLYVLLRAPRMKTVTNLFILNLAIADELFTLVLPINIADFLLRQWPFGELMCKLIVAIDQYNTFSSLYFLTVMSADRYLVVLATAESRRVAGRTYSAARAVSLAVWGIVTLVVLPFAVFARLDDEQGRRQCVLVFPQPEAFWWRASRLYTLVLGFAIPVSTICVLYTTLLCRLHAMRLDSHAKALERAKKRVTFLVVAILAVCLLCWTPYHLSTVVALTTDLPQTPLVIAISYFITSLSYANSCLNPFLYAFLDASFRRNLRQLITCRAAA
TRPN1 ag: zebrafish TRPN1 channel agonists, primary screen, cell-based, HEK293, calcium fluorescence | 0.18% of 220,000 active | HEK293 zebrafish TRPN1-YFP, Fluo-8 calcium fluorescence; 100% = response to 87 µM carbachol | activation, % at 3 µM | transient receptor potential cation channel N1 (TRPN1/NompC), Danio rerio | AID 1424, 2008;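 active = activation above its plate's cutoff, the mean activation of test wells on that plate plus 3 SD, cut at about 19% in these data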;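 note: 0% = DMSO alone and 100% = 87 µM carbachol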
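Material – zebrafish TRPN1-YFP in HEK293 cells · Doses – 3 µM single point · Schedule – dye 1 h 37 °C plus 30 min RT · Signal – Fluo-8 calcium fluorescence, excitation 470-495 nm, emission 515-575 nm · Read-out – % activation versus carbachol response · Control set – carbachol high, DMSO low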
CRFR2-BP antag: antagonists of CRF-BP/CRF-R2 complex, primary screen, cell-based, HEK293, calcium dye fluorescence, uHTS; CRF-induced calcium fluorescence; inhibition, % at 11.8 µM; 0.59% of 350,000 active; AID 588475, 2011;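 active = inhibition of the ligand-induced calcium signal above about 50% at the single tested concentration, limit read from the data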
CRFBP-R2 agonist: agonists of CRF-BP/CRF-R2 complex, primary screen, cell-based, HEK293, calcium dye fluorescence, uHTS; CRF-binding protein / CRF receptor 2 complex (human); calcium dye fluorescence (FLIPR); percent of saturating CRF peptide response; activation, % at 13.2 µM; 0.46% of 350,000 active;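 active = activation of at least 50%, plus an integration ratio under a set limit after plate pattern correction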;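 note: plate controls were neutral control wells without compound for no effect and CRF at EC100 for full effect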
TRPML3 agonist: human TRPML3 channel agonists, primary screen, cell-based, HEK293 TRPML3-YFP, Fluo-8 calcium fluorescence, 3 µM; 100% = the carbachol control signal; 0.29% of 220,000 active; activation, % at 3 µM;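 active = activation above its plate's cutoff, the mean activation of the plate's test wells plus 3 SD, cut at about 12% in these data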;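 note: 0% = DMSO only wells and 100% = carbachol wells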
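Material: TRPML3-YFP stable HEK293 cells | Dosing: One concentration, 3 µM nominal, 0.3% DMSO | Timing: 125 s total fluorescence read per well | Technique: Fluo-8 calcium dye fluorescence, ex 470-495, em 515-575 nm | Measure: Percent activation from peak-to-basal fluorescence ratio, scaled between DMSO and carbachol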
Active calls of the source: *.

How did Nc1cc(C(=O)OCC(=O)NCCC2=CCCCC2)ccc1Cl do in these assays?
CRFR2-BP antag: 10.0; CRFBP-R2 agonist: -6.6

How did Cc1cc(NC(=O)CCC(=O)N(c2ccccc2)C(C(=O)NC2CCCC2)c2ccccc2C)no1 (configuration not stated) do in these assays?
GPR7 antagonist: -12.4; CRFR2-BP antag: 2.2; CRFBP-R2 agonist: -0.7

What do the screens show for `CC(=O)N1N=C(C)CC1c1ccc(OCc2ccccc2)cc1` (configuration not stated)?
GPR7 antagonist: 5.3; TRPN1 ag: 0.5; CRFR2-BP antag: 52.3*; CRFBP-R2 agonist: -4.6; TRPML3 agonist: 0.4

Results for N#C/C(=C/c1ccc(N2CCCCC2)o1)C(=O)Nc1ccc2ccccc2c1 ?
GPR7 antagonist: 14.3; TRPN1 ag: 39.6*; CRFR2-BP antag: -204.3; CRFBP-R2 agonist: 207.1*; TRPML3 agonist: 21.7*

Results for CC1CC(C)CN(CCOc2ccccc2-c2ccccc2)C1 (configuration not stated) ?
GPR7 antagonist: 24.7*; TRPN1 ag: 2.0; CRFR2-BP antag: 20.0; CRFBP-R2 agonist: -0.8; TRPML3 agonist: 0.4

What do the screens show for `O=C1C(Cl)=C(N2CCCC2)C(=O)N1c1ccccc1F`?
GPR7 antagonist: -3.2; CRFR2-BP antag: 16.2; CRFBP-R2 agonist: 2.6

How did COC(=O)C1=C(C)N(Cc2ccccc2)C(=NCc2ccccc2)N[C@H]1c1ccccc1 do in these assays?
CRFR2-BP antag: -2.5; CRFBP-R2 agonist: 4.0

What do the screens show for `CCCn1c(SCC(=O)NCC(=O)Nc2ccc(F)c(F)c2F)nc2ccccc2c1=O`?
CRFR2-BP antag: 3.6; CRFBP-R2 agonist: -2.3

What do the screens show for `CCOC(=O)c1sc(N)nc1C(F)(F)F`?
CRFR2-BP antag: -11.4; CRFBP-R2 agonist: -1.1

How did CCOC(=O)c1c(C)[nH]c(C)c1C(=O)COC(=O)/C=C/c1ccc(OC(F)F)cc1 do in these assays?
GPR7 antagonist: -9.2; TRPN1 ag: 0.9; CRFR2-BP antag: 14.4; CRFBP-R2 agonist: -0.3; TRPML3 agonist: 0.7

Results for CC1(C)CC2CC(C)(CN2/C=C2/CCCCC2=O)C1 (configuration not stated) ?
GPR7 antagonist: 0.1; TRPN1 ag: 2.4; CRFR2-BP antag: 114.6*; CRFBP-R2 agonist: -1.1; TRPML3 agonist: 1.1

Results for Cc1ccc(N(C)S(=O)(=O)c2cccc(C(=O)NCC(c3ccco3)N3CCCC3)c2)cc1 (configuration not stated) ?
CRFR2-BP antag: -1.8; CRFBP-R2 agonist: 0.2

How did N/C(=N\OC(=O)c1ccccc1F)c1cccc([N+](=O)[O-])c1 do in these assays?
GPR7 antagonist: -13.6; CRFR2-BP antag: 8.2; CRFBP-R2 agonist: -0.9

What do the screens show for `Cc1cc(C)nc(SCc2ccc(C(=O)NNC(=O)Nc3cccc(Cl)c3)cc2)n1`?
GPR7 antagonist: -11.7; TRPN1 ag: 0.3; CRFR2-BP antag: 69.5*; CRFBP-R2 agonist: 0.1; TRPML3 agonist: 0.2

What do the screens show for `CC(=O)Nc1ccc(N/C(N)=N/c2nc(C)cc(C)n2)cc1`?
GPR7 antagonist: -4.6; TRPN1 ag: 1.1; CRFR2-BP antag: -5.5; CRFBP-R2 agonist: -1.8; TRPML3 agonist: 0.7

What do the screens show for `O=C(c1cccs1)N1N=C(c2ccccc2)CC1c1ccccc1O` (configuration not stated)?
GPR7 antagonist: -8.8; TRPN1 ag: -1.4; CRFR2-BP antag: 41.0; CRFBP-R2 agonist: 0.6; TRPML3 agonist: -0.2

Results for Cc1ccccc1Nc1nc(N)nc(COC(=O)c2cccc(S(=O)(=O)N(C)c3ccccc3)c2)n1 ?
GPR7 antagonist: -19.9; TRPN1 ag: 0.1; CRFR2-BP antag: 51.0*; CRFBP-R2 agonist: -3.7; TRPML3 agonist: 1.1

Results for C[C@H](O)[C@@H]1C(=O)N2CCc3ccc(N4CCN(C)CC4)cc3[C@@H]2C[C@@H]1N(C)C(=O)NC1CCCCC1 ?
CRFR2-BP antag: 2.7; CRFBP-R2 agonist: -0.5

What do the screens show for `CCOC(=O)c1sc(NC(=O)CN2C(=O)NC3(CCCCCCC3)C2=O)c(C(=O)OCC)c1C`?
GPR7 antagonist: -0.2; TRPN1 ag: 0.5; CRFR2-BP antag: -26.9; CRFBP-R2 agonist: 0.8; TRPML3 agonist: 0.7

Results for O=C(NNC(=O)c1ccccc1C(=O)O)c1ccc(O)cc1 ?
GPR7 antagonist: -0.6; TRPN1 ag: 1.3; CRFR2-BP antag: 57.9*; CRFBP-R2 agonist: -2.2; TRPML3 agonist: 0.1

What do the screens show for `CCN(CC(=O)NCc1ccc2c(c1)OCO2)S(=O)(=O)c1ccc(F)cc1`?
GPR7 antagonist: -1.1; CRFR2-BP antag: -5.7; CRFBP-R2 agonist: 1.1

Results for COC(=O)C1=NN(C(=O)c2ccc(Br)cc2)C(O)(C(C)(C)C)C1 (configuration not stated) ?
GPR7 antagonist: -8.0; TRPN1 ag: -0.3; CRFR2-BP antag: 17.3; CRFBP-R2 agonist: 51.7*; TRPML3 agonist: -0.3

How did CCOC(=O)C1CCN(C(=O)COC(=O)c2oc3ccccc3c2C)CC1 do in these assays?
CRFR2-BP antag: 4.6; CRFBP-R2 agonist: 0.8

Results for O=C(Nc1cccnc1)c1cc(-c2ccccc2)on1 ?
GPR7 antagonist: 2.5; TRPN1 ag: 0.5; CRFR2-BP antag: -2.7; CRFBP-R2 agonist: 0.0; TRPML3 agonist: 0.1

How did O=[N+]([O-])c1cccc(S(=O)(=O)Nc2nc3ccccc3nc2Nc2cccc(S(=O)(=O)N3CCCCC3)c2)c1 do in these assays?
GPR7 antagonist: -7.2; TRPN1 ag: -0.1; CRFR2-BP antag: 89.8*; CRFBP-R2 agonist: 11.0; TRPML3 agonist: 0.3

How did COc1ccccc1-n1ccnc1SCC(=O)NCC1CCCO1 (configuration not stated) do in these assays?
GPR7 antagonist: -12.8; CRFR2-BP antag: 3.4; CRFBP-R2 agonist: 0.2

How did C/C(=N\Nc1ccc([N+](=O)[O-])cc1)c1cc2ccccc2o1 do in these assays?
GPR7 antagonist: -3.5; TRPN1 ag: 2.1; CRFR2-BP antag: -59.1; CRFBP-R2 agonist: 53.3*; TRPML3 agonist: 2.2

How did c1ccc(-c2nnc(-c3ccco3)n2-c2ccccc2)cc1 do in these assays?
GPR7 antagonist: 4.3; TRPN1 ag: -1.4; CRFR2-BP antag: 38.9; CRFBP-R2 agonist: 2.0; TRPML3 agonist: -0.4

What do the screens show for `N#C/C(=C/c1ccc(N2CCCCC2)o1)C(=O)Nc1ccc(Cl)cc1`?
GPR7 antagonist: 10.4; TRPN1 ag: 28.2*; CRFR2-BP antag: -117.3; CRFBP-R2 agonist: 155.1*; TRPML3 agonist: 38.8*

What do the screens show for `COc1cc(O)c2c(c1)COC2=O`?
GPR7 antagonist: 0.9; TRPN1 ag: 1.2; CRFR2-BP antag: 60.0*; CRFBP-R2 agonist: -0.5; TRPML3 agonist: 1.2

How did CCOC(=O)/C(C#N)=C\c1ccc(O)c(OC)c1 do in these assays?
GPR7 antagonist: -13.3; TRPN1 ag: 0.8; CRFR2-BP antag: 3.1; CRFBP-R2 agonist: -0.2; TRPML3 agonist: 1.2

What do the screens show for `COc1ccc(NC(=O)NC(C)c2ccc3c(c2)OCO3)c(OC)c1` (configuration not stated)?
GPR7 antagonist: -5.4; CRFR2-BP antag: 62.9*; CRFBP-R2 agonist: -3.9

How did COc1cccc(=O)c2c(C)oc(C)c12 do in these assays?
GPR7 antagonist: 19.4*; TRPN1 ag: 1.4; CRFR2-BP antag: 9.5; CRFBP-R2 agonist: 1.8; TRPML3 agonist: 0.2

Source: PubChem
